For series [1], the system named is MOLM-13. The series can be described thus: Antiproliferative activity against human MOLM-13 cells transfected with FLT3-ITD mutant assessed as cell growth inhibition incubated for 72 hrs by CCK-8 assay. The series is classed as functional. An outline of the steps: (§1)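 Cells kept at 37 °C, 5% CO2. MV4-11 grown in IMDM with 10% FBS. MOLM13, MOLM14, U937 and HL-60 grown in RPMI 1640 with 10% FBS. OCI-AML-2 grown in α-MEM with 20% FBS. Seeded at 1500-3000 cells/well and exposed to a concentration series for 72 h. Viability read by CCK8 absorbance at 450 nm.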
For orientation: Formazan colour is commonly taken as a measure of viable cells.

For series [2], the system named is MOLM-14. Description: Inhibition of ERK phosphorylation at Thr202/Tyr204 residues in human MOLM-14 cells harboring FLT3-ITD mutant incubated for 4 hrs by Western blot analysis. The series is classed as cell-based. Particulars: dose 0.01-3 µM. An outline of the steps: (§2)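 Cells were exposed to the compound at a series of concentrations for 4 h, and whole-cell lysates were analysed by Western blot. MV4-11 cells were grown in IMDM with 10% FBS. MOLM13 and MOLM14 cells were grown in RPMI 1640 with 10% FBS. All cultures were kept at 37 °C with 5% CO2.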
In general terms: A western blot detects proteins with antibodies after separation by electrophoresis.

Series [3] has as its system MV4-11. Description: Antitumor activity against human MV4-11 cells xenografted in nu/nu mouse assessed as suppression of cell proliferation administered orally via gavage for 28 days by ki67 staining based immunohistochemical analysis. The format is functional. Particulars: dose 25-100 mg/kg/day, route po, time 28.0 day. The method, boiled down:
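Tumours taken from MV4-11 xenograft mice after 28 days of daily oral dosing. Tissue stained with HE, Ki-67 (proliferation) and TUNEL (apoptosis), and treated groups compared with the vehicle group.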
For orientation: A xenograft is tissue or cells of one species grown in another, often human tumour cells in immunodeficient mice.

For series [4], the system named is BaF3. Description: Antiproliferative activity against mouse BaF3 cells transfected with FLT3 ITD D835I mutant assessed as cell growth inhibition incubated for 72 hrs by CCK-8 assay. The format is functional. The method, boiled down:
(§3)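 Kinase-transformed isogenic BaF3 lines grown in RPMI 1640 with 10% FBS, 2% L-glutamine and pen/strep at 37 °C, 5% CO2. Seeded at 1500-3000 cells/well and treated with a compound concentration series for 72 h. Viability read by CCK8 absorbance at 450 nm.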

Series [5] deals with BaF3. Description: Antiproliferative activity against mouse BaF3 cells transfected with TEL fused FLT3 Y842H mutant assessed as cell growth inhibition incubated for 72 hrs by CCK-8 assay. The format is functional. An outline of the steps:
as §3

Series [6] deals with MV4-11. The series can be described thus: Antitumor activity against human MV4-11 cells xenografted in nu/nu mouse assessed as inhibition of tumor growth at 50 mg/kg/day, po administered via gavage for 28 days relative to control. The series is classed as functional. The note with it: MV4-11, 672 h, time 28 day, read-out: TGI. An outline of the steps:
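MV4-11 cells implanted in mice. Once tumours reached a mean of about 200 mm3, mice were dosed orally once daily for 28 days with vehicle or 25, 50 or 100 mg/kg/day. Tumour size and body weight tracked relative to starting values; final tumour weight also recorded.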

The nature of series [7]: Tmax in Sprague-Dawley rat at 10 mg/kg, po. The format is ADME, organism-based. The note with it: in vivo. The method, boiled down: (§4)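 Sprague-Dawley rats were dosed either intravenously at 1 mg/kg or by oral gavage at 10 mg/kg. Plasma PK parameters were AUC(0-t), AUC(0-∞), MRT(0-t), T1/2, Tmax, Vz, CLz, Cmax and F%. Values are the mean ± SD of three independent animals.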

The nature of series [8]: Half life in Sprague-Dawley rat at 10 mg/kg, po. Particulars: in vivo. The series is classed as ADME, organism-based. The method, boiled down:
as §4

Series [9] relates to BaF3. The series can be described thus: Antiproliferative activity against mouse BaF3 cells transfected with FLT3 ITD mutant harboring FLAG-tagged DYKDDDDK sequence assessed as cell growth inhibition incubated for 72 hrs by CCK-8 assay. The series is classed as functional. An outline of the steps: as §3
The test system of series [10] is MOLM-13. Description: Inhibition of ERK phosphorylation at Thr202/Tyr204 residues in human MOLM-13 cells harboring FLT3-ITD mutant incubated for 4 hrs by Western blot analysis. The series is classed as cell-based. The note with it: dose 0.01-3 µM. An outline of the steps: as §2
For series [11], the system named is MV4-11. The series can be described thus: Antiproliferative activity against human MV4-11 cells transfected with FLT3-ITD mutant assessed as cell growth inhibition incubated for 72 hrs by CCK-8 assay. The format is functional. An outline of the steps: as §1
Series [12] deals with BaF3. The series can be described thus: Antiproliferative activity against mouse BaF3 cells transfected with FLT3 ITD mutant harboring AML patient derived GLVQVTGSSDNEYFYVDFREYE sequence assessed as cell growth inhibition incubated for 72 hrs by CCK-8 assay. The series is classed as functional. An outline of the steps: as §3
The test system of series [13] is BaF3. Description: Antiproliferative activity against mouse BaF3 cells transfected with TEL fused FLT3 K663Q mutant assessed as cell growth inhibition incubated for 72 hrs by CCK-8 assay. The series is classed as functional. The method, boiled down:
as §3

Series [14] has as its target T1, Receptor-type tyrosine-protein kinase FLT3 (Homo sapiens, UniProt P36888).
T1 sequence (P36888 whole entry): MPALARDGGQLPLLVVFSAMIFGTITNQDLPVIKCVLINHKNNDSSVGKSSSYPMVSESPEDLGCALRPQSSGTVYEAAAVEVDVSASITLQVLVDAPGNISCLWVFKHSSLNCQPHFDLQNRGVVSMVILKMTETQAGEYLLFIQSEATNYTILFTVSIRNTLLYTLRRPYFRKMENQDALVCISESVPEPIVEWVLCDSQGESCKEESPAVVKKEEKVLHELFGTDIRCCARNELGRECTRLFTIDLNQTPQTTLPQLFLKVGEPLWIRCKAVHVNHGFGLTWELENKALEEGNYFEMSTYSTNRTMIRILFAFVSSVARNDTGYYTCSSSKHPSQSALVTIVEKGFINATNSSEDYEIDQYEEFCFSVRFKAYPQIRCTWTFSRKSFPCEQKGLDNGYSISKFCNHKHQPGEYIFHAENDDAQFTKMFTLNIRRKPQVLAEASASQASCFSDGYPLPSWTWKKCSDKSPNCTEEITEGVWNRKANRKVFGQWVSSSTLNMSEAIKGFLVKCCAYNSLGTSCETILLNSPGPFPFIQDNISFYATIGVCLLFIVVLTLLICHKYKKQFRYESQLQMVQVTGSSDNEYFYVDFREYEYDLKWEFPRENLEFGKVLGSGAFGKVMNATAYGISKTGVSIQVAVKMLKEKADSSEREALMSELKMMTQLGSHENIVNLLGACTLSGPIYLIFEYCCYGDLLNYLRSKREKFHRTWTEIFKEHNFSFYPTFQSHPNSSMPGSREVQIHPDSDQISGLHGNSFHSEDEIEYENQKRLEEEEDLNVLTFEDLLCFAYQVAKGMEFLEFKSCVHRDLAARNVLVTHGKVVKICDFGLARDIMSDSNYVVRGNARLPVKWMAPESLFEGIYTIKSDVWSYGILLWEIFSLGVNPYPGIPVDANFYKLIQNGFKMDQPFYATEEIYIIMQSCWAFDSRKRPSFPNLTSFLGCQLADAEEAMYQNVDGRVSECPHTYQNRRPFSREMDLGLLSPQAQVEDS
The series can be described thus: Inhibition of FLT3 (unknown origin) preincubated for 60 mins followed by ATP addition and measured after 1 hr by ADP-Glo assay.

Series [15] deals with MOLM-13. Description: Inhibition of AKT phosphorylation at Thr308 residue in human MOLM-13 cells harboring FLT3-ITD mutant incubated for 4 hrs by Western blot analysis. The series is classed as cell-based. Particulars: dose 0.01-3 µM. The method, boiled down:
as §2

For series [16], the system named is OCI-AML2. The series can be described thus: cells. The format is functional. The note with it: Homo sapiens, time 72 hrs.

For orientation: GI50 means the concentration at which growth is held to half of that of the control. The Tmax is the time at which the peak concentration occurs. The term half-life denotes the time needed for the level to fall by half in the phase considered. A higher half-life goes with slow decline. Usually IC50 stands for the concentration that inhibits the measured activity by half.

Regarding `CC(=O)Nc1cc(Oc2ccc(NC(=O)Cc3ccccc3C(F)(F)F)cc2)ncn1`, the GI50 in series [1] was 466 nM; in series [4], over 10000 nM; in [5], 7500 nM; in [9], 85 nM; in [11] it was 284 nM; in series [12], 32 nM. Besides, the values for the GI50 in series [13] and in series [16] were 9400 nM and over 10000 nM, respectively. Moreover, the inhibition entry in series [2], in series [10] and in [15] was “Dose-Dependent Effect” each time. Besides, the Activity entry in series [3] was “Dose-Dependent Effect”. Moreover, the inhibition in vivo at 50 mg/kg/day in series [6] amounted to 68%. In addition, the Tmax in series [7] turned out to be 2 h. The compound further had a half-life in [8] of 2.8 h. This compound also gave an IC50 in series [14] of 90.8 nM.
